Experimental data reported in ChEMBL document CHEMBL4765234 (J Med Chem, 2016).
pEC50, pKi: −log10 of the molar value. Activity calls are given as the source filed them. No cut-off for these calls is given here.

Legend:
[1] = molecular target: T1, Free fatty acid receptor 1 (Homo sapiens, UniProt O14842); assay: Agonist activity at human recombinant full-length Prolink-tagged GPR40 fused with EA-tagged beta-arrestin expressed in human HEK293 cells assessed as induction of beta-arrestin recruitment measured after 90 mins by beta-galactosidase based PathHunter assay relative to control; assay type: cell-based; conditions: filed as agonist
T1 sequence (O14842 whole entry, the tested form may be a part): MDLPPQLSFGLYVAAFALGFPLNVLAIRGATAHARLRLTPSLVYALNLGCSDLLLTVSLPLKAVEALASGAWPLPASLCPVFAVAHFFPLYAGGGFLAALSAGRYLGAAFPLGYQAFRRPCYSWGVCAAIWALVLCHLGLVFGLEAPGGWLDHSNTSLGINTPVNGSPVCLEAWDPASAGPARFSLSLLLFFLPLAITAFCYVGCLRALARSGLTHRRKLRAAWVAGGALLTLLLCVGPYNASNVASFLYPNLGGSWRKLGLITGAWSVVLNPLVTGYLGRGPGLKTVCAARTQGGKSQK
Procedure, shortened: (§1)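 PathHunter β-gal complementation. Cells were incubated overnight at 5000/well in medium with 1% heat-inactivated FBS. Compound was added as a 20-point 2-fold series from a top final of 100 μM (1% DMSO) for 90 min at 37 °C, followed by detection reagents and chemiluminescence read after 1 h at rt.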

[2] = molecular target: T1, Free fatty acid receptor 1; assay: Agonist activity at human recombinant full-length Prolink-tagged GPR40 fused with EA-tagged beta-arrestin expressed in human HEK293 cells assessed as induction of beta-arrestin recruitment measured after 90 mins by beta-galactosidase based PathHunter assay; assay type: cell-based; procedure, shortened: as §1
[3] = molecular target: T1, Free fatty acid receptor 1; assay: Displacement of [3H]-TAK-875 from human recombinant full-length GPR40 expressed in human HEK293 cell membrane incubated for 2 hrs by solid scintillation counting method; assay type: cell membranes
[4] = Protein binding in plasma (unknown origin) by equilibrium dialysis method; assay type: ADME, cell-free; conditions: human, read-out: PPB
Procedure, shortened: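 Plasma protein binding measured by equilibrium dialysis.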

[5] = molecular target: Free fatty acid receptor 1 (Mus musculus) (UniProt Q76JU9); assay: Agonist activity at Prolink-tagged mouse GPR40 fused with EA-tagged beta-arrestin expressed in human U2OS cells assessed as induction of beta-arrestin recruitment measured after 90 mins by beta-galactosidase based PathHunter assay relative to control; assay type: cell-based; conditions: filed as agonist; procedure, shortened: as §1
Free fatty acid receptor 1 (Mus musculus), sequence (Q76JU9 whole entry, the tested form may be a part): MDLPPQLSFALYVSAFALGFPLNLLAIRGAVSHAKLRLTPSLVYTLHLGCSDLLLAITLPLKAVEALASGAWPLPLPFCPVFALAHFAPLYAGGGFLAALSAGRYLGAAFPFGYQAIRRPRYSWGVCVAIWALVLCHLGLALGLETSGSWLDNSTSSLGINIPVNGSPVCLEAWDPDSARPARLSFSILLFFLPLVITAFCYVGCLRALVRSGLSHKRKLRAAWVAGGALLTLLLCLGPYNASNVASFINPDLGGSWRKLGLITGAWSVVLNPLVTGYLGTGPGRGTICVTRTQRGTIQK

[6] = molecular target: T1, Free fatty acid receptor 1; assay: Agonist activity at human recombinant full length GPR40 overexpressed in human HEK293 cells assessed as increase in intracellular calcium level measured over 3 mins by calcium 4 dye based FLIPR assay; assay type: functional, cell-based
Procedure, shortened: (§2)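 HEK293 cells overexpressing hGPR40 (25K/well) were cultured overnight in DMEM/F12 with 0.2% FBS and geneticin. Compound was tested at 40 μM–0.1 nM final (20-point, 1% DMSO), and FLIPR fluorescence was read over 3 min.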

[7] = molecular target: Free fatty acid receptor 1 (Rattus norvegicus) (UniProt Q8K3T4); assay: Agonist activity at Prolink-tagged rat GPR40 fused with EA-tagged beta-arrestin expressed in human U2OS cells assessed as induction of beta-arrestin recruitment measured after 90 mins by beta-galactosidase based PathHunter assay relative to control; assay type: cell-based; conditions: filed as agonist; procedure, shortened: as §1
Free fatty acid receptor 1 (Rattus norvegicus), sequence (Q8K3T4 whole entry, the tested form may be a part): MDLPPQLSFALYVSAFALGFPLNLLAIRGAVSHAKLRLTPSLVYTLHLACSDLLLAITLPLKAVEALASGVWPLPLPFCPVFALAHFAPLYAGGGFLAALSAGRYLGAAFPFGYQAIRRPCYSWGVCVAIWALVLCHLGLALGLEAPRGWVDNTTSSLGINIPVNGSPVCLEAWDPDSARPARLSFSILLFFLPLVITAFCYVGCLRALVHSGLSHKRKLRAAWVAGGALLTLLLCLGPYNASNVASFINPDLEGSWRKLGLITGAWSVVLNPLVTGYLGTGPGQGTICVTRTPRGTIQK

[8] = molecular target: T1, Free fatty acid receptor 1; assay: Agonist activity at human recombinant full length GPR40 overexpressed in human HEK293 cells assessed as increase in intracellular calcium level measured over 3 mins by calcium 4 dye based FLIPR assay relative to 100 uM linoleic acid; assay type: functional, cell-based; conditions: filed as agonist; procedure, shortened: as §2
[9] = molecular target: Free fatty acid receptor 1 (Rattus norvegicus, UniProt Q8K3T4); assay: Agonist activity at Prolink-tagged rat GPR40 fused with EA-tagged beta-arrestin expressed in human U2OS cells assessed as induction of beta-arrestin recruitment measured after 90 mins by beta-galactosidase based PathHunter assay; assay type: cell-based; procedure, shortened: as §1
Free fatty acid receptor 1 (Rattus norvegicus, UniProt Q8K3T4), sequence (Q8K3T4 whole entry, the tested form may be a part): as above

[10] = molecular target: T1, Free fatty acid receptor 1; assay: Agonist activity at human recombinant full length GPR40 overexpressed in human HEK293 cells assessed as increase in inositol phosphate accumulation in presence of terbium cryptate-labeled anti IP1/d2-labelled IP1 measured after 120 mins by HTRF assay relative to AMG837; assay type: functional, cell-based; conditions: filed as agonist
Procedure, shortened: (§3)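 HEK293 hGPR40 cells (20K/well) were cultured overnight, washed, and held in IP1 stimulation buffer. IP-1 was measured by competitive HTRF immunoassay with terbium cryptate anti-IP1 mAb and d2-labelled IP1.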

[11] = molecular target: T1, Free fatty acid receptor 1; assay: Agonist activity at human recombinant full length GPR40 overexpressed in human HEK293 cells assessed as increase in inositol phosphate accumulation in presence of terbium cryptate-labeled anti IP1/d2-labelled IP1 measured after 120 mins by HTRF assay; assay type: functional, cell-based; procedure, shortened: as §3
[12] = molecular target: T2, Peroxisome proliferator-activated receptor gamma (Homo sapiens) (UniProt P37231); assay: Displacement of [3H]-[…] from PPARgamma (unknown origin) expressed in baculovirus infected Sf9 insect cells upto 30 uM measured after 10 hrs by microbeta scintillation counting analysis; conditions: dose microM <=30, time 10.0 hrs
T2 sequence (whole entry): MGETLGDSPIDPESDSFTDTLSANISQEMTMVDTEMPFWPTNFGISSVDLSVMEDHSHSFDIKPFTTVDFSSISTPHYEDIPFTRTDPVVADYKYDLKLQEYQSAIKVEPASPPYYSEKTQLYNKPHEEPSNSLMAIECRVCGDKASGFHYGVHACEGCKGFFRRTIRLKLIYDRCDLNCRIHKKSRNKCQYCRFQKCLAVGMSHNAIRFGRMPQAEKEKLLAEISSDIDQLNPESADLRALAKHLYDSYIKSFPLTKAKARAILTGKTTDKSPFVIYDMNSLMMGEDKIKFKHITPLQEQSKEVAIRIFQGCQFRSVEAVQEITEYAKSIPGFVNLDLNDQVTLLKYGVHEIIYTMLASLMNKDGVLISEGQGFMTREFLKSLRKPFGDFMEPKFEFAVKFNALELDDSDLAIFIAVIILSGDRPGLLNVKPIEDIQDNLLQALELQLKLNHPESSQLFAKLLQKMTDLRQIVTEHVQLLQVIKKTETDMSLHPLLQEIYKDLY
Procedure, shortened: (§4)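 Scintillation proximity assay. Sf9 lysates with baculovirus-expressed PPARα (0.3 μg), PPARδ (0.5 μg) or PPARγ (1.25 μg), each with RXRα, were bound via biotinylated DR2 oligo (0.126 nM) to streptavidin yttrium silicate beads. Buffer was HEPES pH 7.8 with KCl, MgCl2, DTT, CHAPS, 14% glycerol and salmon sperm DNA. A 3H reference agonist ligand was used, with 11 compound concentrations, for 10 h. Nonspecific binding was defined with 10000 nM unlabeled reference. Ki was derived from IC50.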

[13] = molecular target: T3, Peroxisome proliferator-activated receptor alpha (Homo sapiens) (UniProt Q07869); assay: Displacement of [3H]-[…] from PPARalpha (unknown origin) expressed in baculovirus infected Sf9 insect cells upto 30 uM measured after 10 hrs by microbeta scintillation counting analysis; conditions: dose microM <=30, time 10.0 hrs; procedure, shortened: as §4
T3 sequence (whole entry): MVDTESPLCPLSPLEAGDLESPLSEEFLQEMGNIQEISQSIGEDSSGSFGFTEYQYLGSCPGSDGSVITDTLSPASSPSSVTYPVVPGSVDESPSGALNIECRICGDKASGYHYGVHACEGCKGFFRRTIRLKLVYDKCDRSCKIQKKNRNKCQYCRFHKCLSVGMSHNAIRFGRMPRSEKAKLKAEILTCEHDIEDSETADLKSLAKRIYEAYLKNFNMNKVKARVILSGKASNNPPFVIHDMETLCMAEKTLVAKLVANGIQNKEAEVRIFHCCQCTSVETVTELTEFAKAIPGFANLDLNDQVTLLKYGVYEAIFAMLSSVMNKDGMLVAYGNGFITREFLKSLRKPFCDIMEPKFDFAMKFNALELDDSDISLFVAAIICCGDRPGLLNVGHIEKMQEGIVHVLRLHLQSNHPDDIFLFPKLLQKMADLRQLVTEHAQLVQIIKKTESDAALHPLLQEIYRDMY

[14] = molecular target: Free fatty acid receptor 1 (Mus musculus, UniProt Q76JU9); assay: Agonist activity at Prolink-tagged mouse GPR40 fused with EA-tagged beta-arrestin expressed in human U2OS cells assessed as induction of beta-arrestin recruitment measured after 90 mins by beta-galactosidase based PathHunter assay; assay type: cell-based; procedure, shortened: as §1
Free fatty acid receptor 1 (Mus musculus, UniProt Q76JU9), sequence (Q76JU9 whole entry, the tested form may be a part): as the sequence (Q76JU9 whole entry, the tested form may be a part) above

[15] = molecular target: T4, Peroxisome proliferator-activated receptor delta (Homo sapiens) (UniProt Q03181); assay: Displacement of [3H]-[…] from PPARdelta (unknown origin) expressed in baculovirus infected Sf9 insect cells upto 30 uM measured after 10 hrs by microbeta scintillation counting analysis; conditions: dose microM <=30, time 10.0 hrs; procedure, shortened: as §4
T4 sequence (whole entry): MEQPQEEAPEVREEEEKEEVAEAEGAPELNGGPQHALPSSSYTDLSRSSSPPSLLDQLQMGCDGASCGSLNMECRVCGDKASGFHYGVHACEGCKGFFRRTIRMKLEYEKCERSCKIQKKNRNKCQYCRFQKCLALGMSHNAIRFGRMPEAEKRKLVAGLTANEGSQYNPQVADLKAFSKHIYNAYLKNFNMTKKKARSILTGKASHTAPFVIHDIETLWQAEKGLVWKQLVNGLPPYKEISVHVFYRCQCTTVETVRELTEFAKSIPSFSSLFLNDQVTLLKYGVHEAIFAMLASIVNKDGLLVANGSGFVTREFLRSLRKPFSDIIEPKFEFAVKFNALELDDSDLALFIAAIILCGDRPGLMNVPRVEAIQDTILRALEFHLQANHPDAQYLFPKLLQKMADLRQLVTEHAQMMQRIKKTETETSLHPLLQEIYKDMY

SMILES | Emax [1] [%] | pEC50 [2] | pKi [3] | fraction unbound [4] | Emax [5] [%] | pEC50 [6] | Emax [7] [%] | Emax [8] [%] | pEC50 [9] | Emax [10] [%] | pEC50 [11] | Activity [12] | Activity [13] | pEC50 [14] | Activity [15]
CC#C[C@@H](CC(=O)O)c1ccc(OCc2ccc(CN3CCC4(C=Cc5ccccc54)CC3)o2)cc1 | 121 | 7.21 | 7.70 | < 0.01 | 121 | 8.80 | 117 | 59 | 8.38 | 127 | 7.66 | inactive | inactive | 8.68 | inactive
CC#C[C@@H](CC(=O)O)c1ccc(OCc2ccc(CN3CCC4(CC3)CN(C)c3ccc(C(F)(F)F)cc34)cc2)cc1 | 139 | 8.54 | 8.57 | < 0.01 | 158 | 7.85 | 154 | 42 | 9.23 | 275 | 8.33 | inactive | inactive | 9.30 | inactive
CC#C[C@@H](CC(=O)O)c1ccc(OCc2cc(C)c(CN3CCC4(C=Cc5ccccc54)CC3)s2)cc1 | 127 | 8.41 | 8.46 | < 0.01 | 122 | 8.54 | 121 | 65 | 8.96 | 132 | 9.01 | inactive | inactive | 9.16 | inactive
CC#C[C@@H](CC(=O)O)c1ccc(OCc2cnc(CN3CCC4(C=Cc5ccccc54)CC3)s2)cc1 | 114 | 6.77 | 6.92 | < 0.01 | 127 | 8.36 | 114 | 62 | 7.96 | 129 | 8.28 | inactive | inactive | 8.42 | inactive
CC#C[C@@H](CC(=O)O)c1ccc(OCc2sc(CN3CCC4(C=Cc5ccccc54)CC3)nc2C)cc1 | 100 | 6.28 | 7.00 | < 0.01 | 97 | 7.77 | 73 | 53 | 7.00 | 97 | 7.14 | inactive | inactive | 7.74 | inactive
CC#C[C@@H](CC(=O)O)c1ccc(OCc2ccc(CN3CCC4(C=Cc5ccccc54)CC3)cc2)cc1F | 118 | 7.44 | 7.89 | < 0.01 | 120 | 7.74 | 115 | 60 | 7.80 | 156 | 7.85 | inactive | inactive | 8.25 | inactive
CC#C[C@@H](CC(=O)O)c1ccc(OCc2ccc(CN3CCC4(C=Cc5ccccc54)CC3)c(C)c2)cc1 | 150 | 8.77 | 8.89 | < 0.01 | 147 | 7.64 | 146 | 47 | 9.27 | 206 | 8.38 | inactive | inactive | 9.38 | inactive
